In ChEMBL document CHEMBL5653611, “A combination of H2A.Z and H4 acetylation recruits Brd2 to chromatin during transcriptional activation” (PLoS Genet, 2012):
Calls of active or inactive are those of the source.

What was measured:
[1] = system: LNCaP; test: Antiproliferative activity against human LNCaP cells for 24 hrs by MTS assay; assay type: functional, cell-based; conditions: dose 125-500 nM
Method in brief: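 LNCaP cells seeded in 96-well plates and grown 24 hrs, then exposed to a range of concentrations (DMSO vehicle control) for 24 hrs. MTS reagent added and absorbance read at 490 nm.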

[2] = system: LNCaP; test: Inhibition of Brd2-PSA protein-protein interaction in DHT stimulated human LNCaP cells at 125 to 250 nM measured for 60 mins by ChIP analysis; assay type: cell-based; conditions: dose 125-250 nM
Method in brief: (§1)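 LNCaP cells held 72 hrs in phenol-red-free RPMI with 5% charcoal-stripped FBS, pretreated with compound, then stimulated with 10 nM DHT (ethanol control). Brd2 occupancy at enhancer and promoter regions measured by ChIP 60 min after stimulation.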

[3] = system: LNCaP; test: Inhibition of Brd2-KLK2 protein-protein interaction in DHT stimulated human LNCaP cells at 125 to 250 nM measured for 60 mins by ChIP analysis; assay type: cell-based; conditions: dose 125-250 nM; method in brief: as §1
[4] = system: LNCaP; test: Effect on human LNCaP cells assessed as decrease in KLK2 mRNA expression pretreated with compound for 24 hrs followed by androgen stimulation for 24 hrs by RT-qPCR analysis; assay type: functional, cell-based; conditions: dose 125-500 nM
Method in brief: (§2)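 LNCaP cells grown 72 hrs in phenol-red-free RPMI with 5% charcoal-stripped FBS, pretreated with compound, then stimulated with 10 nM DHT (ethanol vehicle for controls). Transcript levels measured by RT-qPCR.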

[5] = system: LNCaP; test: Effect on human LNCaP cells assessed as decrease in PSA mRNA expression pretreated with compound for 24 hrs followed by androgen stimulation for 24 hrs by RT-qPCR analysis; assay type: functional, cell-based; conditions: dose 125-500 nM; method in brief: as §2
[6] = system: LNCaP; test: Inhibition of Brd2-H2A.Z protein-protein interaction in human LNCaP cells at 125 to 250 nM by Western blotting analysis; assay type: cell-based; conditions: dose 125-250 nM
[7] = system: LNCaP; test: Effect on DHT stimulated human LNCaP cells assessed as decrease in histone acetylation at 125 to 250 nM measured for 60 mins by ChIP analysis; assay type: functional, cell-based; conditions: dose 125-250 nM
[8] = system: HEK-293T; test: Effect on human 293T cells assessed as increase in histone acetylation at 200 nM for 2 hrs by Western blotting analysis; assay type: functional, cell-based
Method in brief: (§3)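 293T cells transfected with Flag-H2A.Z or Flag-H2A (for line 5, co-transfected with YFP-Brd2), treated with 200 nM for 2 hrs (DMSO vehicle) before harvest. Read-out by Western blot of input and of Flag IP of MNase-digested mononucleosomes, overnight at 4°C on M2-agarose.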

[9] = system: HEK293T; test: Binding affinity to Brd2-H2A.Z protein-protein interaction in human 293T cells at 200 nM for 2 hrs by Western blotting analysis; assay type: cell-based; method in brief: as §3
[10] = system: HEK-293T; test: Effect on human 293T cells expressing YFP-Brd2 assessed as increase in protein immunoprecipitated cells at 200 nM for 2 hrs; assay type: functional, cell-based; method in brief: as §3

Cc1sc2c(c1C)C(c1ccc(Cl)cc1)=N[C@@H](CC(=O)OC(C)(C)C)c1nnc(C)n1-2
active: Activity [1] Dose-Dependent Effect | inhibition [2] | inhibition [3] | Activity [4] Dose-Dependent Effect | Activity [5] Dose-Dependent Effect | inhibition [6] | Activity [7]

CC(/C=C/C(=O)NO)=C\[C@@H](C)C(=O)c1ccc(N(C)C)cc1
active: Activity [8] | Activity [9] | Activity [10]
